Experimental data from ChEMBL document CHEMBL1914423, “New imidazo[2,1-b]thiazole derivatives: synthesis, in vitro anticancer evaluation, and in silico studies” (Eur J Med Chem, 2011).

Columns and labels:
Format in all cases: functional
[1] = system: K562; test: Anticancer activity against human K562 cells after 48 hrs by SRB assay; details: K562, 48 h
Procedure, shortened: (§1)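 NCI five-dose screen. Cells in RPMI 1640 with 5% FBS and 2 mM L-glutamine, seeded at 5000–40,000 cells/well according to doubling time, then pre-incubated 24 h at 37 °C in 5% CO2. Drugs dissolved in DMSO, five concentrations by 10-fold or 1/2-log dilution. Cells fixed with TCA, SRB-stained, A515 read. IC50 solved from [(Ti−Tz)/(C−Tz)]×100 = 50.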

[2] = system: MOLT-4; test: Anticancer activity against human MOLT4 cells after 48 hrs by SRB assay; details: MOLT-4, 48 h
[3] = system: SR; test: Anticancer activity against human SR cells after 48 hrs by SRB assay
Procedure, shortened: (§2)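 NCI-60 five-dose mode: cells in RPMI 1640 with 5% FBS and 2 mM glutamine, plated at 5000–40,000 cells/well, and preincubated 24 h, with time-zero plates TCA-fixed. Drug given at five concentrations (10-fold or ½-log serial dilutions). Cold TCA fixation 60 min at 4 °C, SRB stain, Tris solubilization, A515. IC50 taken where [(Ti−Tz)/(C−Tz)]×100 = 50.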

[4] = system: A549; test: Anticancer activity against human A549 cells after 48 hrs by SRB assay; details: A549, 48 h; procedure, shortened: as §1
[5] = system: EKVX; test: Anticancer activity against human EKVX cells after 48 hrs by SRB assay; procedure, shortened: as §1
[6] = system: HOP-92; test: Anticancer activity against human HOP92 cells after 48 hrs by SRB assay; details: HOP-92, 48 h; procedure, shortened: as §1
[7] = system: NCI-H322M; test: Anticancer activity against human NCI-H322M cells after 48 hrs by SRB assay
[8] = system: NCI-H522; test: Anticancer activity against human NCI-H522 cells after 48 hrs by SRB assay; details: NCI-H522, 48 h
[9] = system: COLO 205; test: Anticancer activity against human COLO205 cells after 48 hrs by SRB assay; details: COLO 205, 48 h; procedure, shortened: as §1
[10] = system: HCC 2998; test: Anticancer activity against human HCC2998 cells after 48 hrs by SRB assay; details: HCC 2998, 48 h; procedure, shortened: as §1
[11] = system: HCT-116; test: Anticancer activity against human HCT116 cells after 48 hrs by SRB assay; details: HCT-116, 48 h; procedure, shortened: as §1
[12] = system: KM12; test: Anticancer activity against human KM12 cells after 48 hrs by SRB assay; details: KM12, 48 h; procedure, shortened: as §1
[13] = system: SF-295; test: Anticancer activity against human SF295 cells after 48 hrs by SRB assay; details: SF-295, 48 h
[14] = system: SNB-75; test: Anticancer activity against human SNB75 cells after 48 hrs by SRB assay; details: SNB-75, 48 h
[15] = system: U-251; test: Anticancer activity against human U251 cells after 48 hrs by SRB assay; details: U-251, 48 h; procedure, shortened: as §2
[16] = system: M14; test: Anticancer activity against human M14 cells after 48 hrs by SRB assay; details: M14, 48 h; procedure, shortened: as §1
[17] = system: MDA-MB-435; test: Anticancer activity against human MDA-MB-435 cells after 48 hrs by SRB assay; details: MDA-MB-435, 48 h; procedure, shortened: as §1
[18] = system: SK-MEL-2; test: Anticancer activity against human SK-MEL-2 cells after 48 hrs by SRB assay; details: SK-MEL-2, 48 h
[19] = system: OVCAR-3; test: Anticancer activity against human OVCAR3 cells after 48 hrs by SRB assay; details: OVCAR-3, 48 h
[20] = system: A498; test: Anticancer activity against human A498 cells after 48 hrs by SRB assay; details: A498, 48 h; procedure, shortened: as §1
[21] = system: ACHN; test: Anticancer activity against human ACHN cells after 48 hrs by SRB assay; procedure, shortened: as §1
[22] = system: RXF 393; test: Anticancer activity against human RXF393 cells after 48 hrs by SRB assay; details: RXF 393, 48 h
[23] = system: TK-10; test: Anticancer activity against human TK10 cells after 48 hrs by SRB assay; details: TK-10, 48 h; procedure, shortened: as §2
[24] = system: PC-3; test: Anticancer activity against human PC3 cells after 48 hrs by SRB assay; details: PC-3, 48 h
[25] = system: DU-145; test: Anticancer activity against human DU145 cells after 48 hrs by SRB assay; details: DU-145, 48 h; procedure, shortened: as §1
[26] = system: MCF7; test: Anticancer activity against human MCF7 cells after 48 hrs by SRB assay; details: MCF7, 48 h; procedure, shortened: as §1
[27] = system: MDA-MB-231; test: Anticancer activity against human MDA-MB-231 cells after 48 hrs by SRB assay; details: MDA-MB-231, 48 h; procedure, shortened: as §1
[28] = Anticancer activity against human Hs 578T cells after 48 hrs by SRB assay; procedure, shortened: as §1
[29] = system: T47D; test: Anticancer activity against human T47D cells after 48 hrs by SRB assay; procedure, shortened: as §2
[30] = system: MDA-MB-468; test: Anticancer activity against human MDA-MB-468 cells after 48 hrs by SRB assay; details: MDA-MB-468, 48 h
[31] = read-out: LC50 (the source's name)

O=C(NCCNc1nccc(-c2c(-c3cccc(O)c3)nc3sccn23)n1)c1ccccc1O
GI50 [1]: 6.06 µM | TGI [1]: > 100 µM | CC50 [1, 31]: > 100 µM | GI50 [2]: 2970 nM | TGI [2]: 21.7 µM | CC50 [2, 31]: > 100 µM | GI50 [3]: 5.94 µM | TGI [3]: > 100 µM | CC50 [3, 31]: > 100 µM | GI50 [4]: 11 µM | LC50 (concentration giving 50% net tumour cell kill) [4]: > 100 µM | TGI [4]: 49 µM | GI50 [5]: 7.81 µM | LC50 [5]: > 100 µM | TGI [5]: 39.1 µM | GI50 [6]: 9.74 µM | TGI [6]: 34.7 µM | CC50 [6, 31]: > 100 µM | GI50 [7]: 4.6 µM | TGI [7]: 18.5 µM | CC50 [7, 31]: 66.6 µM | GI50 [8]: 4.83 µM | TGI [8]: 20.4 µM | CC50 [8, 31]: 57 µM | GI50 [9]: 5.58 µM | TGI [9]: 20.9 µM | CC50 [9, 31]: 66.1 µM | GI50 [10]: 3.55 µM | TGI [10]: 16.5 µM | CC50 [10, 31]: > 100 µM | GI50 [11]: 5.13 µM | TGI [11]: > 100 µM | CC50 [11, 31]: > 100 µM | GI50 [12]: 6.38 µM | TGI [12]: 27.3 µM | CC50 [12, 31]: > 100 µM | GI50 [13]: 7.69 µM | TGI [13]: 27.2 µM | CC50 [13, 31]: 83.9 µM | GI50 [14]: 2650 nM | TGI [14]: 20.5 µM | CC50 [14, 31]: > 100 µM | GI50 [15]: 152 nM | TGI [15]: 18.7 µM | CC50 [15, 31]: 64.6 µM | GI50 [16]: 683 nM | TGI [16]: 39 µM | CC50 [16, 31]: > 100 µM | GI50 [17]: 1220 nM | TGI [17]: 3.54 µM | CC50 [17, 31]: 10.6 µM | GI50 [18]: 651 nM | TGI [18]: 15.9 µM | CC50 [18, 31]: > 100 µM | GI50 [19]: 3.35 µM | TGI [19]: 30.3 µM | CC50 [19, 31]: > 100 µM | GI50 [20]: 14.5 µM | TGI [20]: 33.7 µM | CC50 [20, 31]: 78.1 µM | GI50 [21]: 3.89 µM | TGI [21]: > 100 µM | CC50 [21, 31]: > 100 µM | GI50 [22]: 3.19 µM | TGI [22]: 21.2 µM | CC50 [22, 31]: > 100 µM | GI50 [23]: 11.6 µM | TGI [23]: 52.2 µM | CC50 [23, 31]: > 100 µM | GI50 [24]: 5.15 µM | TGI [24]: 77.6 µM | CC50 [24, 31]: > 100 µM | GI50 [25]: 5.22 µM | TGI [25]: 43.3 µM | CC50 [25, 31]: > 100 µM | GI50 [26]: 4.03 µM | TGI [26]: 22.2 µM | CC50 [26, 31]: > 100 µM | GI50 [27]: 2630 nM | TGI [27]: 62.3 µM | CC50 [27, 31]: > 100 µM | GI50 [28]: 2960 nM | TGI [28]: 26.9 µM | CC50 [28, 31]: > 100 µM | GI50 [29]: 2950 nM | TGI [29]: 20 µM | CC50 [29, 31]: > 100 µM | GI50 [30]: 2300 nM | TGI [30]: 18.2 µM | CC50 [30, 31]: > 100 µM
